Measurements as given in ChEMBL document CHEMBL1137378, “Antibacterial agent discovery using thymidylate synthase biolibrary screening” (J Med Chem, 2006).
Converted amounts (≈) assume the structure as drawn.

How the values were obtained:
Listeria monocytogenes [1] = assay: Antibacterial activity against Listeria monocytogenes 8; assay type: functional
In short: (§1)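 Wild-type strain panel (18 Gram-positive and Gram-negative strains). Bacteria grown in Mueller-Hinton broth at 37 °C for 24 h. Exponentially growing cultures diluted in sterile liquid medium to a final inoculum of about 1 × 10⁴ CFU/mL, then exposed to increasing compound concentrations. MIC taken as the lowest concentration with no evident bacterial growth.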

Streptococcus = assay: Antibacterial activity against Streptococcus 42; assay type: functional; in short: as §1
[2] = Specificity Index, Ki for human thymidylate synthase/Ki for Escherichia coli thymidylate synthase
Vero [3] = assay: Cytotoxicity against Vero cells measured as percent of cell growth at 50 mg/L relative to control by MTT assay; assay type: functional, Chlorocebus sabaeus
In short: (§2)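 VERO cells grown in MEM with 5% heat-inactivated (56 °C, 30 min) FCS, penicillin, streptomycin and L-glutamine. Cultures were watched for 2 days and live cells counted. Cells were then exposed to increasing compound concentrations; wells with cells only served as control. After 24 h, mitochondrial dehydrogenase activity was read by MTT. Trypan blue exclusion was also run.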

Escherichia coli [4] = assay: Antibacterial activity against Escherichia coli 292; assay type: functional; in short: as §1
Vero [5] = assay: Cytotoxicity against Vero cells measured as percent of cell growth at 3.12 mg/L relative to control by MTT assay; assay type: functional, Chlorocebus sabaeus; in short: as §2
Listeria monocytogenes [6] = assay: Antibacterial activity against Listeria monocytogenes 3; assay type: functional; in short: as §1
Thymidylate synthase [7] = target: Thymidylate synthase (Escherichia coli, UniProt C3SWJ7); assay: Inhibition of Escherichia coli thymidylate synthase
Thymidylate synthase (Escherichia coli, UniProt C3SWJ7), sequence (C3SWJ7 whole entry): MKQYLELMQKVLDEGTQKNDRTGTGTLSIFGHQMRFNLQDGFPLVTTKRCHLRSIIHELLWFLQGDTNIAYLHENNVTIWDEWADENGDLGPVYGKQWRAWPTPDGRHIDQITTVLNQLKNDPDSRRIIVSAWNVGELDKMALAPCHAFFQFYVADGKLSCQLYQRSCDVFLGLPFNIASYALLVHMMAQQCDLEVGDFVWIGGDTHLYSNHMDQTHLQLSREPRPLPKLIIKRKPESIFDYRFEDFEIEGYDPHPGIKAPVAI

Vero [8] = assay: Cytotoxicity against Vero cells measured as percent of cell growth at 25 mg/L relative to control by MTT assay; assay type: functional, Chlorocebus sabaeus; in short: as §2
Vero [9] = assay: Cytotoxicity against Vero cells measured as percent of cell growth at 6.25 mg/L relative to control by MTT assay; assay type: functional, Chlorocebus sabaeus; in short: as §2
[10] = Specificity Index, Ki for human thymidylate synthase/Ki for Cryptococcus neoformans thymidylate synthase
In short: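 Specificity index is Ki of hTS divided by Ki of the pathogen TS (LcTS, EcTS or CnTS). Each enzyme was purified to >95% and assayed spectrophotometrically at 340 nm, 20 °C. Buffer was TES 50 mM pH 7.4 with MgCl2, formaldehyde, EDTA and 2-mercaptoethanol, plus dUMP 100 µM, mTHF 140 µM and enzyme 0.07 µM.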

Homo sapiens = organism: Homo sapiens; assay: Selectivity Index, Ki for human dihydrofolate reductase/Ki for human thymidylate synthase
Enterococcus faecalis = assay: Antibacterial activity against Enterococcus faecalis ATCCC29212; assay type: functional; in short: as §1
Listeria monocytogenes [11] = assay: Antibacterial activity against Listeria monocytogenes 6; assay type: functional; in short: as §1
Vero [12] = assay: Cytotoxicity against Vero cells measured as percent of cell growth at 1.56 mg/L relative to control by MTT assay; assay type: functional, Chlorocebus sabaeus; in short: as §2
[13] = Specificity Index, Ki for human thymidylate synthase/Ki for Lactobacillus casei thymidylate synthase
Thymidylate synthase [14] = target: T1, Thymidylate synthase (Lactobacillus casei, UniProt P00469); assay: Inhibition of Lactobacillus casei thymidylate synthase; design: species or system Lacticaseibacillus casei
T1 sequence (P00469 whole entry): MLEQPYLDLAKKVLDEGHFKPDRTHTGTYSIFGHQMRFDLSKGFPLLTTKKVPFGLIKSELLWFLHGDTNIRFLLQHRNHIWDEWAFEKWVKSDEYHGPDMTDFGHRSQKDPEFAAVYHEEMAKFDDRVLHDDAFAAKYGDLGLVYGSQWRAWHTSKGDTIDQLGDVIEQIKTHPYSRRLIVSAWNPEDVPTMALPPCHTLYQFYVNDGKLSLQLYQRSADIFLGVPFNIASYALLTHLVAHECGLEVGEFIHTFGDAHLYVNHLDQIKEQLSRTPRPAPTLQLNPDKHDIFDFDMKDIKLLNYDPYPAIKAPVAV

Escherichia coli [15] = assay: Antibacterial activity against Escherichia coli 256; assay type: functional; in short: as §1
Thymidylate synthase [16] = target: T2, Thymidylate synthase (Cryptococcus neoformans var. neoformans B-3501A, UniProt P0CS13); assay: Inhibition of Cryptococcus neoformans thymidylate synthase
T2 sequence (P0CS13 whole entry): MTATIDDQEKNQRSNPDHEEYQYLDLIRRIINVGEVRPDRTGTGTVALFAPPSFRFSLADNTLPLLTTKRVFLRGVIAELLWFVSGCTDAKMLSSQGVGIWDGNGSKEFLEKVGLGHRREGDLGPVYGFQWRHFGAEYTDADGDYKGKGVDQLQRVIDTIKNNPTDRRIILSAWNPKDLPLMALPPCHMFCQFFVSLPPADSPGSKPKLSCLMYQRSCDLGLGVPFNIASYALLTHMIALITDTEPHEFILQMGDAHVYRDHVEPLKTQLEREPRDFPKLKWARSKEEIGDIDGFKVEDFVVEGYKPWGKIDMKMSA

Staphylococcus aureus [17] = assay: Antibacterial activity against Staphylococcus aureus 343; assay type: functional; in short: as §1
[18] = tested on: Staphylococcus saprophyticus; assay: Antibacterial activity against Staphylococcus saprophyticus ATCC 15305; assay type: functional; in short: as §1
Listeria monocytogenes [19] = assay: Antibacterial activity against Listeria monocytogenes ATCC 4428; assay type: functional; in short: as §1
Vero [20] = assay: Cytotoxicity against Vero cells measured as percent of cell growth at 12.05 mg/L relative to control by MTT assay; assay type: functional, Chlorocebus sabaeus; in short: as §2
Listeria monocytogenes [21] = assay: Antibacterial activity against Listeria monocytogenes 4; assay type: functional; in short: as §1
Staphylococcus aureus [22] = assay: Antibacterial activity against Staphylococcus aureus K28; assay type: functional; in short: as §1
Staphylococcus aureus [23] = assay: Antibacterial activity against Staphylococcus aureus ATCC 29213; assay type: functional; in short: as §1
Listeria monocytogenes [24] = assay: Antibacterial activity against Listeria monocytogenes 5; assay type: functional; in short: as §1
Dihydrofolate reductase = target: T3, Dihydrofolate reductase (Homo sapiens, UniProt P00374); assay: Inhibition of human dihydrofolate reductase
T3 sequence (P00374 whole entry): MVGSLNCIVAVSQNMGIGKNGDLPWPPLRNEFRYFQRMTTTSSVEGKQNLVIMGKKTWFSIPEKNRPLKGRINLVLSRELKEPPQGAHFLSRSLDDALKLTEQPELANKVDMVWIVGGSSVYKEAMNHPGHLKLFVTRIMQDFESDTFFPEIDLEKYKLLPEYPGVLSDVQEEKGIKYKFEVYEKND
In short: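 Purified human DHFR assayed spectrophotometrically at 25 °C by the fall in A340 on DHF reduction. Ki from steady-state kinetics.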

[25] = tested on: Staphylococcus haemolyticus; assay: Antibacterial activity against Staphylococcus haemolyticus ATCC 2997; assay type: functional; in short: as §1
Citrobacter = assay: Antibacterial activity against Citrobacter 224; assay type: functional; in short: as §1
Staphylococcus aureus [26] = assay: Antibacterial activity against Staphylococcus aureus 341; assay type: functional; in short: as §1
Thymidylate synthase [27] = target: Thymidylate synthase (Homo sapiens, UniProt P04818); assay: Inhibition of human thymidylate synthase
Thymidylate synthase (Homo sapiens, UniProt P04818), sequence (P04818 whole entry): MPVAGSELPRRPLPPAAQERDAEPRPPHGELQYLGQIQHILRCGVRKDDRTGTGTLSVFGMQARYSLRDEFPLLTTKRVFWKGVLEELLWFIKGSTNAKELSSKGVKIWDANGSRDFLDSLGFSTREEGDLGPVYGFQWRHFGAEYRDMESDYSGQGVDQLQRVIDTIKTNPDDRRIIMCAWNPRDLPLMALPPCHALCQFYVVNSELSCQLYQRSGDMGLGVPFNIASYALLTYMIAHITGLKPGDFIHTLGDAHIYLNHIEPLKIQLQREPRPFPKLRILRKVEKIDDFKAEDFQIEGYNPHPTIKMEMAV

Listeria monocytogenes [28] = assay: Antibacterial activity against Listeria monocytogenes 7; assay type: functional; in short: as §1

## O=C1OC(c2ccc(O)c(Br)c2)(c2ccc(O)c(Br)c2)c2cccc3cccc1c23
Listeria monocytogenes [1]
  MIC: 5 µg/mL (≈ 9.5 µM)
Streptococcus
  MIC: 5 µg/mL (≈ 9.5 µM)
[2]
  Ratio Ki: 5
Vero [3]
  Activity: 41%
Escherichia coli [4]
  MIC: > 50 µg/mL
Vero [5]
  Activity: 100%
Listeria monocytogenes [6]
  MIC: 2.5 µg/mL (≈ 4.75 µM)
Thymidylate synthase [7]
  Ki: 0.9 µM
Vero [8]
  Activity: 84%
Vero [9]
  Activity: 100%
[10]
  Ratio Ki: 0.4
Homo sapiens
  Selectivity index: 3
Enterococcus faecalis
  MIC: 10 µg/mL (≈ 19 µM)
Listeria monocytogenes [11]
  MIC: 5 µg/mL (≈ 9.5 µM)
Vero [12]
  Activity: 100%
[13]
  Ratio Ki: 1
Thymidylate synthase [14]
  Ki: 6.8 µM
Escherichia coli [15]
  MIC: > 50 µg/mL
Thymidylate synthase [16]
  Ki: 13 µM
Staphylococcus aureus [17]
  MIC: 5 µg/mL (≈ 9.5 µM)
[18]
  MIC: 5 µg/mL (≈ 9.5 µM)
Listeria monocytogenes [19]
  MIC: 5 µg/mL (≈ 9.5 µM)
Vero [20]
  Activity: 100%
Listeria monocytogenes [21]
  MIC: 5 µg/mL (≈ 9.5 µM)
Staphylococcus aureus [22]
  MIC: 5 µg/mL (≈ 9.5 µM)
Staphylococcus aureus [23]
  MIC: 5 µg/mL (≈ 9.5 µM)
Listeria monocytogenes [24]
  MIC: 5 µg/mL (≈ 9.5 µM)
Dihydrofolate reductase
  Ki: 15 µM
[25]
  MIC: 5 µg/mL (≈ 9.5 µM)
Citrobacter
  MIC: > 50 µg/mL
Staphylococcus aureus [26]
  MIC: 5 µg/mL (≈ 9.5 µM)
Thymidylate synthase [27]
  Ki: 4.7 µM
Listeria monocytogenes [28]
  MIC: 1 µg/mL (≈ 1.9 µM)
